Results reported in ChEMBL document CHEMBL4425108, “A Selective and Slowly Reversible Inhibitor of l-Type Amino Acid Transporter 1 (LAT1) Potentiates Antiproliferative Drug Efficacy in Cancer Cells” (J Med Chem, 2016).
Converted amounts (≈) assume the structure as drawn. The source made the active and inactive calls. No cut-off for these calls is given here.

How the values were obtained:
[1] = biological target: T1, Large neutral amino acids transporter small subunit 1 (Homo sapiens, UniProt Q01650); test: Competitive inhibition of [14C]-L-leucine uptake at LAT1 in human MCF7 cells at 25 uM preincubated for 10 mins followed by addition of substrate measured during 5 mins by liquid scintillation counting; assay type: cell-based
T1 sequence (Q01650 whole entry): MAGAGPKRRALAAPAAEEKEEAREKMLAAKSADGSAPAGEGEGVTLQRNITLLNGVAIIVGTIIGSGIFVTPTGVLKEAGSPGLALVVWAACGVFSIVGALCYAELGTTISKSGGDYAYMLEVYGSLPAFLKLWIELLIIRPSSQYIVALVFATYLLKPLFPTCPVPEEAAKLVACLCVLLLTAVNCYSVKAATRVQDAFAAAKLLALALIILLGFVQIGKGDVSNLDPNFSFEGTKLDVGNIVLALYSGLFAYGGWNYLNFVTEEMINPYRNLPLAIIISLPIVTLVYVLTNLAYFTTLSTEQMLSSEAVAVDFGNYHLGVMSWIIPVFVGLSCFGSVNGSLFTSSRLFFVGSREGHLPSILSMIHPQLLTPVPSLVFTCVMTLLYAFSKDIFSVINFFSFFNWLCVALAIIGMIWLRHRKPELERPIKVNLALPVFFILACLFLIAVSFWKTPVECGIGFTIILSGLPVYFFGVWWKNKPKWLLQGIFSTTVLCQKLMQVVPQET
How it was run: (§1)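 MCF-7 cells seeded 1 × 10^5/well, used one day later. Washed and pre-incubated 10 min at 37 °C in choline-chloride HBSS (Na+-free, 25 mM HEPES, pH 7.4), then 5 min at 37 °C with 0.157 µM [14C]-L-leucine plus 1-1000 µM inhibitor (DMSO blank). Ice-cold washes, NaOH lysis, scintillation counting. IC50 by nonlinear regression over 8 concentrations. Mean ± SD, n=3.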

[2] = biological target: T1, Large neutral amino acids transporter small subunit 1; test: Competitive binding to LAT1 in human MCF7 cells at 100 uM after 30 mins in presence of unselective OATP substrate L-thyroxine by HPLC analysis; assay type: cell-based
How it was run: (§2)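 MCF-7 cells incubated 30 min at 37 °C in HBSS (pH 7.4) holding 100 µM test compound plus 500 µM competitor. Cells washed three times with ice-cold HBSS and lysed in 0.1 M NaOH. Cell-associated compound measured by HPLC against a lysate-spiked standard curve and normalised to protein. Mean ± SD, n=3.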

[3] = Terminal half life in mouse brain at 23 umol/kg, ip administered as bolus by LC-MS analysis; assay type: ADME, organism-based; conditions: read-out: beta t1/2
How it was run: (§3)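 Male adult mice (25 ± 5 g) given a single i.p. bolus at 23 µmol/kg. The dosing solution was 1.36 mM in 10% (v/v) DMSO, 20% (w/v) hydroxypropyl-β-cyclodextrin and 0.9% NaCl. Animals were decapitated at seven time points from 10 to 480 min. Plasma and tissues were acetonitrile-precipitated with repaglinide internal standard and analysed by LC-MS. Parameters were derived from concentration–time data, mean ± SEM (n=3).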

[4] = Terminal half life in mouse kidney at 23 umol/kg, ip administered as bolus by LC-MS analysis; assay type: ADME, organism-based; conditions: read-out: beta t1/2; how it was run: as §3
[5] = AUC (0 to 480 min) in mouse prostate at 23 umol/kg, ip administered as bolus by LC-MS analysis; assay type: ADME, organism-based, Prostate gland; design: dose 23 umol/kg, time < 8 hr, route intraperitoneal; conditions: in vivo, 8 h; how it was run: as §3
[6] = biological target: T1, Large neutral amino acids transporter small subunit 1; test: Binding affinity to LAT1 in human MCF7 cells at 100 uM after 30 mins by HPLC analysis; assay type: cell-based
How it was run: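 MCF-7 cells given 25-400 µM compound in pre-warmed HBSS (pH 7.4) at 37 °C for 30 min, washed three times with ice-cold HBSS, lysed in 0.1 M NaOH. Lysate quantified by HPLC-UV against a standard curve spiked into cell lysate. Amount normalised to protein (Bio-Rad assay, nmol/mg protein). n=3.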

[7] = biological target: T1, Large neutral amino acids transporter small subunit 1; test: Inhibition of LAT1 in human MCF7 cells assessed as potentiation of bestatin-induced antiproliferative activity by measuring reduction in cell viability at 25 uM measured after 48 hrs by resazurin dye-based fluorimetric analysis
How it was run: (§4)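 MCF-7 cells seeded 2 × 10^4/well on collagen-coated plates, treated one day later in growth medium with inhibitor (25 or 100 µM) plus bestatin or cisplatin (100 µM) for up to 3 days. Viability read daily by resazurin fluorescence (ex 560/em 590 nm). Viability is treated relative to untreated control. Mean ± SD, n=3.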

[8] = biological target: T1, Large neutral amino acids transporter small subunit 1; test: Competitive binding to LAT1 in human MCF7 cells at 100 uM after 30 mins in presence of OATP 1A2/2B1 inhibitor naringin by HPLC analysis; assay type: cell-based; how it was run: as §2
[9] = Tmax in mouse heart at 23 umol/kg, ip administered as bolus by LC-MS analysis; assay type: ADME, organism-based
How it was run: (§5)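 Adult male mice (25 ± 5 g) given a single i.p. bolus of 23 µmol/kg, dosing solution 1.36 mM in 10% (v/v) DMSO, 20% (w/v) hydroxypropyl-β-cyclodextrin, 0.9% NaCl in water. Decapitation at time points 10–480 min; plasma, brain, liver, prostate, kidney, heart collected. Acetonitrile precipitation with repaglinide internal standard, LC-MS (ESI positive). tmax and t½β taken from concentration-time data; mean ± SEM, n=3.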

[10] = biological target: T1, Large neutral amino acids transporter small subunit 1; test: Inhibition of LAT1 in human MCF7 cells assessed as potentiation of cisplatin-induced antiproliferative activity by measuring reduction in cell viability at 100 uM measured after 48 hrs by resazurin dye-based fluorimetric analysis; how it was run: as §4
[11] = fCmax in mouse brain at 23 umol/kg, ip administered as bolus by LC-MS analysis; assay type: ADME, organism-based; conditions: in vivo
How it was run: (§6)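 Male mice (25 ± 5 g) dosed i.p. as a bolus at 23 µmol/kg in DMSO/hydroxypropyl-β-cyclodextrin/saline vehicle, sampled at time points 10–480 min; plasma and tissue homogenates (1:3 water) analysed by LC-MS. […] Mean ± SEM.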

[12] = Unbound AUC (0 to 480 mins) in mouse brain at 23 umol/kg, ip administered as bolus by LC-MS analysis; assay type: ADME, organism-based; conditions: in vivo; how it was run: as §6
[13] = Tmax in mouse prostate at 23 umol/kg, ip administered as bolus by LC-MS analysis; assay type: ADME, organism-based, Prostate gland; how it was run: as §5
[14] = Fraction unbound in mouse plasma at 23 umol/kg, ip administered as bolus by LC-MS analysis; assay type: ADME, organism-based
How it was run: (§7)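 Unbound fraction was measured by equilibrium dialysis at 100 µM in mouse plasma and in brain, liver, kidney, heart and prostate homogenates.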

[15] = Ratio of IC50 for human MCF7 cells to IC50 for [14C]-L-leucine uptake at LAT1 in human MCF7 cells
[16] = fCmax in mouse heart at 23 umol/kg, ip administered as bolus by LC-MS analysis; assay type: ADME, organism-based; conditions: in vivo; how it was run: as §6
[17] = biological target: T1, Large neutral amino acids transporter small subunit 1; test: Competitive binding to LAT1 in human MCF7 cells at 100 uM after 30 mins in presence of MCT1 inhibitor phloretin by HPLC analysis; assay type: cell-based; how it was run: as §2
[18] = biological target: T1, Large neutral amino acids transporter small subunit 1; test: Inhibition of LAT1 in human MCF7 cells assessed as potentiation of bestatin-induced antiproliferative activity by measuring reduction in cell viability at 100 uM measured after 48 hrs by resazurin dye-based fluorimetric analysis; how it was run: as §4
[19] = Fraction unbound in mouse brain at 23 umol/kg, ip administered as bolus by LC-MS analysis; assay type: ADME, organism-based; how it was run: as §7
[20] = Plasma concentration in mouse at 23 umol/kg, ip measured after 10 mins; assay type: ADME, organism-based
[21] = biological target: T1, Large neutral amino acids transporter small subunit 1; test: Competitive binding to LAT1 in human MCF7 cells at 100 uM after 30 mins in presence of OATP 1B1/1B3 inhibitor rifampicin by HPLC analysis; assay type: cell-based; how it was run: as §2
[22] = Unbound AUC (0 to 480 mins) in mouse plasma at 23 umol/kg, ip administered as bolus by LC-MS analysis; assay type: ADME, organism-based; conditions: in vivo; how it was run: as §6
[23] = biological target: T1, Large neutral amino acids transporter small subunit 1; test: Competitive inhibition of [14C]-L-leucine uptake at LAT1 in human MCF7 cells at 100 uM preincubated for 10 mins followed by addition of substrate measured during 5 mins by liquid scintillation counting; assay type: cell-based; how it was run: as §1
[24] = biological target: T1, Large neutral amino acids transporter small subunit 1; test: Inhibition of LAT1 in human MCF7 cells assessed as potentiation of cisplatin-induced antiproliferative activity by measuring reduction in cell viability at 25 uM measured after 72 hrs by resazurin dye-based fluorimetric analysis; how it was run: as §4
[25] = Cmax in mouse plasma at 23 umol/kg, ip administered as bolus by LC-MS analysis; assay type: ADME, organism-based; design: dose 23 umol/kg, route intraperitoneal; how it was run: as §3
[26] = Cmax in mouse liver at 23 umol/kg, ip administered as bolus by LC-MS analysis; assay type: ADME, organism-based; design: dose 23 umol/kg, route intraperitoneal; conditions: in vivo; how it was run: as §3
[27] = Aqueous solubility of the compound measured after 4 hrs by HPLC method; assay type: physicochemical

inhibition [1]: 55.1% | Activity [2]: Active | half-life [3]: 71.6 min | half-life [4]: 41.8 min | AUC [5]: 1275 nmol/g/min | Activity [6]: Active | Activity [8]: Active | Tmax [9]: 30 min | fCmax [11]: 0.02 nmol/g | fAUC [12]: 0.1 nmol/g/min | Tmax [13]: 30 min | fraction unbound [14]: 0.0098 | fCmax [16]: 0.08 nmol/g | Activity [17]: Active | fraction unbound [19]: 0.0103 | concentration at 10 min [20]: 20 µM | Activity [21]: Active | fAUC [22]: 7.8 nmol/min/mL | inhibition [23]: 77.8% | Cmax [25]: 19.5 µM | Cmax [26]: 38.7 nmol/g | solubility at 4 h [27]: 1160 µg/mL (≈ 1970 µM)
SMILES: CNC(=O)COc1ccc(-c2c(C#N)c(NC(=O)c3cccc(C[C@H](N)C(=O)O)c3)n3c(nc4ccccc43)c2C#N)cc1
Activity [7]: 40.5% | Activity [10]: 60.4% | Ratio IC50 [15]: 6.9 | Activity [18]: 42.7% | Activity [24]: 49.7%
